Measured values reported in PubChem BioAssay.
The source made the active and inactive calls. Cut-off read from the data, not from the text of the source, unless noted: active = inhibition above about 30%; inactive = the rest.

Experiment: growth suppression of yeast trafficking mutant, preliminary HTS, modulators of trafficking downstream of Golgi apparatus project, 1536-format plate, OD 615 nm (AID 637)
Settings: yeast transport mutant growth, absorbance 615 nm, 18 h; hits give high values

Row | Structure (SMILES) | inhibition
1 | COCCNC(=O)c1cc(-c2cccs2)on1 | -4.17% (inactive)
2 | CC(C)c1nnc(NC(=O)C2CCCCC2)s1 | 0.83% (inactive)
3 | Cc1nc2ccc(S(=O)(=O)NC(C(=O)Nc3nccs3)C(C)C)cc2s1 (stereo not given) | -0.17% (inactive)
4 | O=C(Cn1c(=O)[nH]c2ccsc2c1=O)NC1CCCCCC1 | 2.17% (inactive)
5 | CCCCN(C)Cc1c(O)ccc2c(-c3ccccc3)cc(=O)oc12 | 2.95% (inactive)
6 | O=C(CN1CCN(Cc2ccccc2F)C1=O)NCc1cccnc1 | -1.97% (inactive)
7 | O=c1c2ccccc2nc2n1CCN2 | 5.16% (inactive)
8 | O=C(CSc1nnc(Cn2c(=O)sc3ccccc32)n1-c1ccccc1)Nc1nccs1 | -4.43% (inactive)
9 | Cc1ccc(-n2nc(C)c3cc(C(=O)O)sc32)cc1 | -2% (inactive)
10 | CCOC(=O)c1oc2c(CN3CCN(C)CC3)c(O)ccc2c(=O)c1-c1ccccc1OC | 0.5% (inactive)
11 | CCCCn1c(NCc2ccccc2O)nc2ccccc21 | -2.33% (inactive)
12 | Cc1cc2ncc(-c3ccc(Cl)cc3)c(N)n2n1 | -0.5% (inactive)
13 | CC1(C(=O)NC2CCCCC2)CCC(=O)N1Cc1cccs1 (stereo not given) | 8.83% (inactive)
14 | CCc1cc(=O)n2[nH]c(C)c(-c3ccccc3OC)c2n1 | -6.83% (inactive)
15 | Cc1nnc(SCCn2c(N3CCC(Cc4ccccc4)CC3)nc3c2c(=O)[nH]c(=O)n3C)s1 | -5.56% (inactive)
16 | O=C(C1CCCN(S(=O)(=O)c2cccnc2)C1)N1CCn2c1nc1ccccc12 (stereo not given) | -0.33% (inactive)
17 | CCOC(=O)c1ccc(NC(=O)Cn2cc3c(n2)CCC(C)C3)cc1 (stereo not given) | -2.13% (inactive)
18 | Cc1cc(C)cc(N(CC(=O)Nc2cccc(C)n2)S(=O)(=O)c2c(C)noc2C)c1 | -2% (inactive)
19 | COc1ccc(-c2nnc(SCC(=O)N3CCOCC3)o2)cc1OC | -6.89% (inactive)
20 | Cc1c(C(=O)OCc2ccccc2)[nH]c2c1C(=O)CC(c1ccco1)C2 (stereo not given) | -0.5% (inactive)

Row | Structure (SMILES) | inhibition
21 | CCCn1cc(SCC(N)=O)c2ccccc21 | 4.83% (inactive)
22 | CC1CCCCN1CCNC(=O)C1CCN(S(=O)(=O)c2cccc3cccnc23)CC1 (stereo not given) | -2.46% (inactive)
23 | Cc1onc(-c2ccccc2Cl)c1C(=O)N1CCc2ccccc21 | -5.5% (inactive)
24 | O=C(c1ccc(CNc2c(N3CCCC3)c(=O)c2=O)cc1)N1CCc2ccccc2C1 | 6.67% (inactive)
25 | Cc1cccc(-n2ncc3c(NCc4cccnc4)ncnc32)c1 | 0.5% (inactive)
26 | COc1cccc2cc(C(=O)OC3CCN(C)CC3)c(=O)oc12 | 0.67% (inactive)
27 | CCOc1ccccc1NC(=O)CC1Nc2cc(C)c(C)cc2NC1=O (stereo not given) | -5.5% (inactive)
28 | COC(=O)C(C)Sc1nnc2n(-c3cccc(C)c3)c(=O)c3c4c(sc3n12)CCCC4 (stereo not given) | 2% (inactive)
29 | Cc1c(NC(=O)C2CCCCN2S(=O)(=O)c2ccc(Cl)cc2)c(=O)n(-c2ccccc2)n1C (stereo not given) | -1% (inactive)
30 | CCC(=O)c1cc(F)c(N2CCN(C(=O)c3ccco3)CC2)cc1C | 2.13% (inactive)
31 | Cc1cccc(C2CC(c3ccccc3)Nc3nc(N)nn32)c1 (stereo not given) | 1.15% (inactive)
32 | Cc1ccc(C)c(NC(=O)CSc2nnc(-c3ccccc3)o2)c1 | -4.5% (inactive)
33 | CCCCN(CC)CCNC(=O)c1cc2c(C)nc3ccccc3c2o1 | -4.43% (inactive)
34 | O=C(Nc1ccccc1)C1=C(O)CC(c2ccoc2)CC1=Nc1ccccc1 (stereo not given) | 4.59% (inactive)
35 | COc1ccc(OCc2nc(C#N)c(N3CCN(c4ccc(OC)cc4)CC3)o2)cc1 | -8.17% (inactive)
36 | CCOc1cccc(OCCCCn2ccnc2)c1 | -2.46% (inactive)
37 | COc1ccc(OC)c(C2CC(=O)NC(SC)=C2C#N)c1 (stereo not given) | -9.02% (inactive)
38 | Cc1cc(NC(=O)c2cccc(S(=O)(=O)N3CC(c4ccccc4)CC3=O)c2)no1 (stereo not given) | 3.33% (inactive)
39 | O=C(Cn1nc(Cc2ccncc2)c2ccccc2c1=O)N1CCN(C(=O)c2ccco2)CC1 | -4.5% (inactive)
40 | COC(=O)c1sc(NC(=O)COc2ccccc2OC)nc1C | -4% (inactive)

Experiment: S. cerevisiae growth inhibition in permissive medium (OD615), pilot counter-assay for S. cerevisiae lifespan shortening project, permissive growth control (AID 705;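 active = growth inhibition above 25% in both replicates, a cutoff set 3 SD above the mean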)
Settings: OD615, 24 h, at 10 µM, hits give high values
In short: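 System: Engineered DeaD yeast | Buffer or medium: SC raffinose/galactose permissive medium | Doses: 10 µM single dose, 0.25% DMSO | Times: 24 h exposure, 30 °C | Measured by: OD615 turbidity read | Read-out: Yeast growth inhibition indicated by reduced 24 h OD615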

Row | Structure (SMILES) | growth inhibition
41 | COCCNC(=O)c1cc(-c2cccs2)on1 | -0.235% (inactive)
42 | CC(C)c1nnc(NC(=O)C2CCCCC2)s1 | -3.55% (inactive)
43 | Cc1nc2ccc(S(=O)(=O)NC(C(=O)Nc3nccs3)C(C)C)cc2s1 (stereo not given) | -5.25% (inactive)
44 | O=C(Cn1c(=O)[nH]c2ccsc2c1=O)NC1CCCCCC1 | -6.35% (inactive)
45 | CCCCN(C)Cc1c(O)ccc2c(-c3ccccc3)cc(=O)oc12 | -4.28% (inactive)
46 | O=C(CN1CCN(Cc2ccccc2F)C1=O)NCc1cccnc1 | 2.81% (inactive)
47 | O=c1c2ccccc2nc2n1CCN2 | -3.22% (inactive)
48 | O=C(CSc1nnc(Cn2c(=O)sc3ccccc32)n1-c1ccccc1)Nc1nccs1 | 11.2% (inactive)
49 | Cc1ccc(-n2nc(C)c3cc(C(=O)O)sc32)cc1 | 16% (inactive)
50 | CCOC(=O)c1oc2c(CN3CCN(C)CC3)c(O)ccc2c(=O)c1-c1ccccc1OC | -13% (inactive)
51 | CCCCn1c(NCc2ccccc2O)nc2ccccc21 | -1.67% (inactive)
52 | Cc1cc2ncc(-c3ccc(Cl)cc3)c(N)n2n1 | -12.6% (inactive)
53 | CC1(C(=O)NC2CCCCC2)CCC(=O)N1Cc1cccs1 (stereo not given) | -4.46% (inactive)
54 | CCc1cc(=O)n2[nH]c(C)c(-c3ccccc3OC)c2n1 | -1.09% (inactive)
55 | Cc1nnc(SCCn2c(N3CCC(Cc4ccccc4)CC3)nc3c2c(=O)[nH]c(=O)n3C)s1 | -2.44% (inactive)
56 | O=C(C1CCCN(S(=O)(=O)c2cccnc2)C1)N1CCn2c1nc1ccccc12 (stereo not given) | 5.56% (inactive)
57 | CCOC(=O)c1ccc(NC(=O)Cn2cc3c(n2)CCC(C)C3)cc1 (stereo not given) | -3.82% (inactive)
58 | Cc1cc(C)cc(N(CC(=O)Nc2cccc(C)n2)S(=O)(=O)c2c(C)noc2C)c1 | -12.3% (inactive)
59 | COc1ccc(-c2nnc(SCC(=O)N3CCOCC3)o2)cc1OC | 1.14% (inactive)
60 | Cc1c(C(=O)OCc2ccccc2)[nH]c2c1C(=O)CC(c1ccco1)C2 (stereo not given) | -15.1% (inactive)

Row | Structure (SMILES) | growth inhibition
61 | CCCn1cc(SCC(N)=O)c2ccccc21 | -9.29% (inactive)
62 | CC1CCCCN1CCNC(=O)C1CCN(S(=O)(=O)c2cccc3cccnc23)CC1 (stereo not given) | 8.94% (inactive)
63 | Cc1onc(-c2ccccc2Cl)c1C(=O)N1CCc2ccccc21 | -1.1% (inactive)
64 | O=C(c1ccc(CNc2c(N3CCCC3)c(=O)c2=O)cc1)N1CCc2ccccc2C1 | -4% (inactive)
65 | Cc1cccc(-n2ncc3c(NCc4cccnc4)ncnc32)c1 | -8.17% (inactive)
66 | COc1cccc2cc(C(=O)OC3CCN(C)CC3)c(=O)oc12 | -7.33% (inactive)
67 | CCOc1ccccc1NC(=O)CC1Nc2cc(C)c(C)cc2NC1=O (stereo not given) | -16.7% (inactive)
68 | COC(=O)C(C)Sc1nnc2n(-c3cccc(C)c3)c(=O)c3c4c(sc3n12)CCCC4 (stereo not given) | -9.47% (inactive)
69 | Cc1c(NC(=O)C2CCCCN2S(=O)(=O)c2ccc(Cl)cc2)c(=O)n(-c2ccccc2)n1C (stereo not given) | -2.56% (inactive)
70 | CCC(=O)c1cc(F)c(N2CCN(C(=O)c3ccco3)CC2)cc1C | -10.3% (inactive)
71 | Cc1cccc(C2CC(c3ccccc3)Nc3nc(N)nn32)c1 (stereo not given) | 1.73% (inactive)
72 | Cc1ccc(C)c(NC(=O)CSc2nnc(-c3ccccc3)o2)c1 | -4.45% (inactive)
73 | CCCCN(CC)CCNC(=O)c1cc2c(C)nc3ccccc3c2o1 | 10% (inactive)
74 | O=C(Nc1ccccc1)C1=C(O)CC(c2ccoc2)CC1=Nc1ccccc1 (stereo not given) | -11.2% (inactive)
75 | COc1ccc(OCc2nc(C#N)c(N3CCN(c4ccc(OC)cc4)CC3)o2)cc1 | -0.985% (inactive)
76 | CCOc1cccc(OCCCCn2ccnc2)c1 | -3.35% (inactive)
77 | COc1ccc(OC)c(C2CC(=O)NC(SC)=C2C#N)c1 (stereo not given) | -11.4% (inactive)
78 | Cc1cc(NC(=O)c2cccc(S(=O)(=O)N3CC(c4ccccc4)CC3=O)c2)no1 (stereo not given) | -15.3% (inactive)
79 | O=C(Cn1nc(Cc2ccncc2)c2ccccc2c1=O)N1CCN(C(=O)c2ccco2)CC1 | -0.345% (inactive)
80 | COC(=O)c1sc(NC(=O)COc2ccccc2OC)nc1C | -1.71% (inactive)
